Compound activity: PubChem BioAssay, several laboratories
An excerpt weighted towards active compounds, which were near 1.9% of everything screened.
MT1-MMP act inh = inhibitors of human MT1-MMP activation; HT1080 RFP-PRO-GFP cells, GFP/RFP ratio fluorescence, overnight; percent of plate control window, DMSO zero; P50281; AID 651647; 0.061% of 360,000 active; GFP/RFP ratio change, % at 20 µM;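 active = GFP/RFP ratio change of at least 30% with cell ATP level not reduced by more than half and red fluorescence within 50% of control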
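Assay system: HT1080 RFP-PRO-GFP cells. Benchmarks: DMSO vehicle wells and RFP-L50D-GFP reporter cell wells. Times: overnight cell settling, then overnight compound exposure, 37 °C, 5% CO2. Compound: 20 µM single dose, 1% DMSO. Read-out basis: GFP/RFP fluorescence ratio.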
NR2E3 ag-1 = agonists of human NR2E3 nuclear receptor. Q9Y5X4. CHO-S Gal4-NCOR/VP16-NR2E3 two-hybrid, luciferase. inhibition of corepressor binding, % at 3.98 µM. 0.35% of 360,000 active;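 active = inhibition above the mean of all tested compounds plus 3 SD, cut at about 70% in these data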;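 also: higher means lower luciferase signal from less NR2E3 corepressor binding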
NR1D1 modulator = modulators of human Rev-erb alpha DNA binding. Rev-erbα–FITC-DNA binding, fluorescence polarization, 90 min. activity, % at 10 µM. 0.79% of 370,000 active;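 active = activity above about 14%, limit read from the data; passing the limit was not always enough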
Target sequence (P20393 whole entry, looked up): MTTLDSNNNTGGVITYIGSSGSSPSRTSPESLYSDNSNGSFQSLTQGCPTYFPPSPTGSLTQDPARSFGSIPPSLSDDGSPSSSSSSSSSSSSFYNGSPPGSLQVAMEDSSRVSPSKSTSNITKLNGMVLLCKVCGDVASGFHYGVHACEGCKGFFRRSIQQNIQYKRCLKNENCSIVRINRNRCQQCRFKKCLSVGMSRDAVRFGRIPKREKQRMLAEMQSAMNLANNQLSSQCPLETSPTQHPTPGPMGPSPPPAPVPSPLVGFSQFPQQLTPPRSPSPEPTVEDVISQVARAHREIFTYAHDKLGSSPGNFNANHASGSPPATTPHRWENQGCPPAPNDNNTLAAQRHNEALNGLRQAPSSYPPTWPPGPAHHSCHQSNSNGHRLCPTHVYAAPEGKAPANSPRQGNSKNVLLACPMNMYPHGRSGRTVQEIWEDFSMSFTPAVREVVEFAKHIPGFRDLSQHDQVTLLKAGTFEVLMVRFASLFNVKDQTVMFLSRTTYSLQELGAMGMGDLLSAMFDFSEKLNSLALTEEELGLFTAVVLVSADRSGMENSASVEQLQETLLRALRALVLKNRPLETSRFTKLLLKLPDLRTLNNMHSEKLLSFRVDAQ
NR2E3 ag-2 = NR2E3 (human) agonism. Q9Y5X4. GST-NR2E3/biotin-RetCOR TR-FRET, 1536-well. inhibition of corepressor binding, % at 4.78 µM. 0.12% of 320,000 active. AID 2300;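 active = percent inhibition above the cutoff of mean plus 3 SD of all tested compounds, set per screening campaign, cut at about 20% in these data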
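Material – GST-tagged NR2E3 plus biotinylated RetCOR corepressor · Quantity – NR2E3 fusion 1.35 nM · Times – 5 h incubation at 4 °C · Medium – pH 7.5 Tris-based buffer · Technique – TR-FRET, Eu(K)-anti-GST donor, streptavidin-D2 acceptor, ex 340, em 617/671 nm · Benchmarks – high control biotin, low control 0.6% DMSO · Format – 1536-well plates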
PG9 binder = binds the HIV-1 gp120 antibody PG9 | TR-FRET gp120-PG9 antibody binding | inhibition, % at 6.7 µM | 0.43% of 360,000 active | AID 624416; in the data active = inhibition above about 8.5%
SKN-1 block = blocks SKN-1 activity in C. elegans; C. elegans VP596 Pgst-4::GFP/RFP ratio, acrylamide-induced, 24 h; 0.49% of 360,000 active; inhibition, % at 21.8 µM;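 active = interference check ratio from 0.5 to 1.5 plus GFP to RFP signal ratio inhibition reaching or exceeding a fixed threshold, cut at about 30% in these data, passing the limit was not always enough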
MT1-MMP conf = blocks activation of human MT1-MMP in validation testing | HT1080 RFP-PRO-GFP cells, GFP and RFP fluorescence ratio, overnight | 10% of 200 active | inhibition, % at 20 µM | shares compounds with MT1-MMP act inh;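 active = inhibition of at least 50% in the primary cell screen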
NR1D1 mod conf = Rev-erb alpha (human) modulation, hit confirmation. shares compounds with NR1D1 modulator. Rev-erb alpha FITC-DNA binding, fluorescence polarization, 90 min. activation, % at 25 µM. 61% of 3,000 active;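 active = activation at or above a set limit, or at least 3 SD above the negative control mean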
RORg DNA counter = affects RORgamma DNA binding in a Rev-erb alpha counter-screen; shares compounds with NR1D1 modulator; purified RORgamma protein-FITC-DNA binding, fluorescence polarization; IC50, µM; 8% of 910 active;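 active = Compounds whose fitted half-maximal concentration for disrupting protein-DNA binding is below 10 micromolar; the record names Rev-erb in its text, so the target is in doubt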
A number is an active result; – = inactive; · = no result given.

SMILES | MT1-MMP act inh | NR2E3 ag-1 | NR1D1 modulator | NR2E3 ag-2 | PG9 binder | SKN-1 block | MT1-MMP conf | others
CC1CC(C)CN(C(=O)c2ccc3c(c2NCCO)C(=O)c2ccccc2C3=O)C1 (stereo unspecified) | 60.0 | – | – | – | – | 36.4 | –
CC1CCCN(c2ncnc3c2cnn3-c2ccccc2)C1 (stereo unspecified) | – | – | – | – | – | – | ·
COC(=O)C1=C(C(=O)OC)SC(=C2C(=S)C(C)(C)N(C(=O)C(C)C)c3ccccc32)S1 | 31 | – | – | – | – | – | –
COC(=O)C1=C(C)NC(C)=C(C(=O)OC)C1C(=O)OCc1nc2cc(C(=O)OC)ccc2c(=O)[nH]1 | – | – | – | – | – | – | ·
COC(=O)c1ccccc1COn1c(=O)c(C)[n+]([O-])c2ccccc21 | – | – | – | – | – | – | ·
COc1ccc(-c2c(C#Cc3ccsc3)c3cc(-c4ccc5[nH]ccc5c4)ccc3n2C)cc1 | – | – | – | – | – | – | ·
Cc1c(C)n(C)c2ccc(C(=O)NCCc3ccco3)cc12 | 33 | – | – | – | – | – | –
O=C(Cn1cc(C(F)(F)F)cc(Cl)c1=O)NCc1ccc(Cl)cc1Cl | – | – | 39 | – | – | – | · | NR1D1 mod conf=56;RORg DNA counter=–
CC(C)C(=O)N1CCN(c2ccccc2NC(=S)NC(=O)Cc2ccccc2)CC1 | – | – | 17.2 | – | – | – | · | NR1D1 mod conf=–
O=C(O)CSc1cnc2ccccc2n1 | – | – | – | – | – | – | ·
Cc1cc(N2CCNC[C@H]2C)ccc1N1CCS(=O)(=O)CC1 | · | · | – | · | – | · | ·
O=C(O)CC/C(=N\Nc1ccccc1[N+](=O)[O-])c1cccs1 | 35 | – | · | – | · | – | –
CCOC(=O)c1cnc2c(-c3ccc(Cl)cc3)c(C)nn2c1N | – | – | – | – | – | – | ·
Brc1cnc2nc(SCc3nc4ccccc4[nH]3)[nH]c2c1 | – | – | – | – | – | – | ·
COc1cccc(NC(=S)NCc2ccc3c(c2)cc(C)n3C)c1 | 38 | – | – | · | – | – | –
O=C(O)c1cc(N=Nc2c(O)ccc3ccccc23)cc(C(=O)O)c1 | 33 | – | – | · | – | – | –
CC(C)C[C@@H]1NC(=O)[C@H]2C[C@]3(c4ccccc4)c4ccccc4N[C@H]3N2C1=O | · | · | – | · | · | · | ·
CN1C(=O)/C(=C\c2cc(N=Nc3ccccc3)ccc2O)SC1=S | 32 | – | – | – | – | – | 83
Cc1ccc(S(=O)(=O)/N=C2\C=C(NS(=O)(=O)c3ccccc3)C(=O)c3ccccc32)c(C)c1 | 39 | – | – | · | – | – | –
Cc1ccc2c(c1)C(C)(C)[C@]1(C)NC(=O)CCN21 | 35 | – | – | – | – | – | –
CCN(CC)c1ccc(/C=C2\C(=O)N(c3nnc(C)c(=O)[nH]3)N=C2C)cc1 | 33 | – | – | – | – | – | –
Cc1ccc2nc(-c3cccc(Br)c3)c(Cc3ccsc3)n2c1 | · | · | – | · | – | · | ·
Oc1ccc(N=Nc2c(O)ccc3ccccc23)cc1 | 73 | – | – | – | – | – | –
CCCCCCCCCCCCCCCC(=O)OCC(O)[C@H]1OC(=O)C(O)=C1O (stereo partly specified) | · | · | – | · | · | · | ·
COc1ccc(C2C(C(=O)Nc3c(C)cccc3C)CCC(=O)N2c2ccc(OC)cc2)cc1 (stereo unspecified) | · | · | – | · | · | · | ·
SMILES | MT1-MMP act inh | NR2E3 ag-1 | NR1D1 modulator | NR2E3 ag-2 | PG9 binder | SKN-1 block | MT1-MMP conf | others
O=S1(=O)N[C@H](Cc2ccccc2)COc2cc(N3CCOCC3)ccc21 | · | · | – | · | – | · | ·
CC(=O)c1ccc(S(=O)(=O)NCC2CCN(C(=O)C(=O)c3cc4ccccc4o3)CC2)cc1 | · | · | – | · | – | · | ·
Cc1cc(N(CCO)CCO)ccc1N=Nc1cc(F)ccc1F | 33 | – | 54 | – | – | – | – | NR1D1 mod conf=29
Nc1nc(-c2ccccc2)c(N=Nc2cccc3ccccc23)s1 | 34 | – | – | – | – | – | –
CCCCCCCCN1C(=O)[C@@H](CC(=O)NCCCCc2ccccc2)C[C@@]2(C(=O)OC)C1=C[C@H](C1CCCC1)O[C@@H]2C | · | · | – | · | – | · | ·
CC(=O)c1cccc(S(=O)(=O)N2CCC(C(=O)NC3CCCC3)CC2)c1 | 40 | – | – | · | – | – | –
Cc1cccc(NC(=S)NCc2ccc3c(c2)cc(C)n3C)c1C | 41 | – | – | – | – | – | –
Cc1sc(NC(=O)c2oc3ccccc3c2C)c(C#N)c1C | – | – | 226.3 | – | · | – | · | NR1D1 mod conf=282.7
CCN1/C(=C2/SC(=S)N(C)C2=O)C=Cc2cc(C)ccc21 | 31 | – | – | – | – | – | –
O=C(CCCC(=O)c1ccccc1)Nc1ccc(F)cc1 | – | – | – | – | – | – | ·
O=c1cc2oc3cc(O)c(O)cc3c(-c3ccccc3[N+](=O)[O-])c-2cc1O | 41 | – | – | – | – | – | 51
COc1ccc(C)cc1NC(=O)c1cnc2n(c1=O)CCS2 | – | – | – | – | – | – | ·
Cc1ccc(-c2nc3c(Br)cc(C)cn3c2Cc2cccc(Cl)c2)cc1 | · | · | – | · | – | · | ·
Cc1onc(-c2ccccc2)c1C(=O)NN=Cc1cc(Cl)cc(Cl)c1O | · | · | – | · | – | · | ·
CC(=O)c1ccc(S(=O)(=O)N2CCN(C(=O)C(=O)c3cccc(C(F)(F)F)c3)CC2)cc1 | · | · | – | · | – | · | ·
COC(=O)[C@]12C[C@H](CC(=O)N3CCC(c4ccccc4)CC3)C(=O)N(CCC3=CCCCC3)C1=C[C@H](COCc1ccccc1)O[C@@H]2C | · | · | – | · | – | · | ·
CS(=O)(=O)c1ccccc1C(=O)Nc1ccccc1Cc1ccccc1 | – | – | – | – | – | – | ·
COC(=O)c1ccc(-n2c(C)cc(C(=O)CSc3ccc(NC(C)=O)cc3)c2C)cc1 | – | – | – | – | – | – | ·
COc1ccc(Nc2nc(-c3c[nH]c4ccccc34)cs2)cc1 | 33 | – | – | – | – | – | –
COC(=O)c1cc2c(c3c4ccccc4n(S(=O)(=O)c4ccc(OC)cc4)c13)C(=O)N(C)C2 | · | · | – | · | – | · | ·
Cc1cc2cc(CNC(=O)C3CCCC3)ccc2n1C | 35 | – | – | – | – | – | –
CC(=O)Nc1ccc(S(=O)(=O)NCc2ccc3[nH]c(C)cc3c2)cc1 | 31 | – | – | – | – | – | –
